Screening data: PubChem BioAssay, several laboratories
HKDC1 inhibitor – HKDC1 hexokinase inhibitors, primary screen, biochemical, fluorescence, uHTS; AID 493160, 2011; Q2TB90; recombinant HKDC1, G6PDH/diaphorase resazurin coupled fluorescence; hit rate 0.16% among 340,000; inhibition, % at 20 µM;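 active = inhibition above about 35% when tested at 20 µM, limit read from the data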;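 also: plate controls were DMSO wells with enzyme for no effect and DMSO wells lacking enzyme for full effect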
Target sequence (Q2TB90 whole entry, looked up): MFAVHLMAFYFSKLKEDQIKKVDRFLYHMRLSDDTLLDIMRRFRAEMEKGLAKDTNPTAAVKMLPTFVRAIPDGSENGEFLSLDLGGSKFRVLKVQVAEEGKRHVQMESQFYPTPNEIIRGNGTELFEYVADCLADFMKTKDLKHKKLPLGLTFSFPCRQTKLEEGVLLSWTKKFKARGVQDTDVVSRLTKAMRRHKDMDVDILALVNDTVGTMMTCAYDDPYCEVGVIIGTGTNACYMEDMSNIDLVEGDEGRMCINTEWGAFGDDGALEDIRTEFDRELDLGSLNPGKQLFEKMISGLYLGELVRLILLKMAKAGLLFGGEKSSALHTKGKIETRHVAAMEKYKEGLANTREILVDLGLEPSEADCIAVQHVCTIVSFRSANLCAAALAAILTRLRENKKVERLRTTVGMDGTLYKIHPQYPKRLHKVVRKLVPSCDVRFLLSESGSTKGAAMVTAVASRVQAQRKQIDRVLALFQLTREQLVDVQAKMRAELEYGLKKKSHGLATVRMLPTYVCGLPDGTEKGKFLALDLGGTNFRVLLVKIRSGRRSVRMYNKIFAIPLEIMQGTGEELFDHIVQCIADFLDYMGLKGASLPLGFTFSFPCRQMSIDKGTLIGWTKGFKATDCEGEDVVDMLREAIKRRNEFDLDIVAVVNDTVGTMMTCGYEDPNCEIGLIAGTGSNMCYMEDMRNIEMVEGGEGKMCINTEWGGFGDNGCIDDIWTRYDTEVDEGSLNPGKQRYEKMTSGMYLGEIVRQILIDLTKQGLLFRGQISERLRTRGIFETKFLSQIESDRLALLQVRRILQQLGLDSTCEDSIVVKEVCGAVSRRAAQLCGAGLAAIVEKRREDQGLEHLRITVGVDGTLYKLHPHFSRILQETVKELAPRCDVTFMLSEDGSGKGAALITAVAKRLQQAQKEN
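Assay system: recombinant HKDC1 hexokinase; detection: coupled resazurin fluorescence, excitation 525 nm, emission 613 nm; benchmarks: DMSO-plus-enzyme-mix negative control, buffer-substituted positive control; compound dosing: single 20 µM dose; schedule: 90 min at room temperature in dark; also added: glucose plus 1 mM ATP as hexokinase substrates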
Neddyl block – inhibitors of cullin neddylation, primary screen, biochemical, TR-FRET, uHTS, NAE and Ubc12; inhibition, % at 25 µM; NEDD8-conjugating enzyme Ubc12 (Homo sapiens) + NEDD8-activating enzyme E1 regulatory …; hit rate 0.58% among 360,000; in the data active = inhibition above about 36%
PfGluPho inh – PfG6PD enzyme inhibitors, primary screen, biochemical, fluorescence intensity, uHTS; inhibition, % at 20 µM; PfGluPho enzyme, NADPH resazurin-diaphorase fluorescence; hit rate 0.78% among 350,000;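 active = inhibition reaching at least a set limit at 20 µM in the primary screen, cut at about 59% in these data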;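 also: 0% = DMSO wells with substrate and 100% = DMSO wells lacking glucose-6-phosphate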
M18AAP inhibitor – PfM18AAP inhibitors, malaria aminopeptidase, primary screen, biochemical, QFRET, recombinant enzyme. M18 aspartyl aminopeptidase (Plasmodium falciparum 3D7). H-Glu-NHMec fluorogenic cleavage. inhibition, % at 7.35 µM. hit rate 1.2% among 290,000. AID 1822, 2009;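 active = inhibition above the campaign mean inhibition over all tested compounds plus 3 SD, cut at about 28% in these data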;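 also: 0% = plate median of test compound wells and 100% = 2 mM ZnCl2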
Numbers without * were called inactive; x = no result given. In the library only some 2.2% were active in any assay of this set; here they are far more common.

SMILES	HKDC1 inhibitor	Neddyl block	PfGluPho inh	M18AAP inhibitor
Cc1ccc(C(=O)Nc2cccc(C(O)c3ccccc3)c2)cc1 (stereo unspecified)	-4	3	21	x
O=[N+]([O-])c1cc2c(cc1CN1CCN(c3ccccc3F)CC1)OCO2	-3	-14	13	29*
Cc1cccc(NC(=S)NNC(=O)c2ccc(O)cc2O)c1C	-32	13	-32	29*
CC(=Nc1ccc(C)cc1)c1sc2ccccc2c1O	-4	37	22	6
Cc1ccccc1-c1n[nH]c(=S)n1/N=C/C=C/c1ccco1	11	60*	24	6
COc1ccccc1N1CCN(C(=O)c2cc(C(C)(C)C)oc2C)CC1	1	1	-4	29*
CC(=O)c1ccc(N(CC(=O)NCc2ccc3c(c2)OCO3)C(=O)c2csnn2)cc1	1	-2	2	4
Cc1ccc(-c2cc(C(=O)Nc3c(C)n(C)n(-c4ccccc4)c3=O)[nH]n2)c(O)c1C	6	5	-13	16
c1ccc(CSC2=NNC(c3ccccn3)S2)cc1 (stereo unspecified)	-22	38*	-40	-1
O=C(CNS(=O)(=O)c1ccc(Br)cc1)N1CCN(Cc2ccccc2)CC1	0	7	1	-17
CCOc1cc(/C=N/NC(=O)c2cc3c(ccc4ccccc43)o2)ccc1O	-11	x	-4	1
Cc1cc(N/N=C/c2ccccc2O)nc(N2CCOCC2)n1	0	14	30	-4
CN(C)c1cccc(C(=O)OCC(=O)Nc2ccccc2Cl)c1	-6	x	2	5
Cc1ccc(C)c(S(=O)(=O)N2CCN(C(=O)CN3C(=O)C4CC=CCC4C3=O)CC2)c1 (stereo unspecified)	2	6	-5	x
COc1ccc(-n2c(COc3cccc4ccccc34)nnc2SCC#N)cc1	5	6	15	29*
COc1cccc(CN2CCc3[nH]c(=S)[nH]c(=O)c3C2)c1	-4	2	1	30*
COc1ccc(C(C[N+](=O)[O-])c2c(-c3ccccc3)cc3ccccn23)cc1OC (stereo unspecified)	-4	-6	22	21
O=C1CC(c2ccccc2)Cc2nc3ncnn3cc21 (stereo unspecified)	-6	1	5	28*
CCN1/C(=C/C=C/c2oc3ccc4ccccc4c3[n+]2CC)Oc2ccc3ccccc3c21	51*	x	60*	-4
CCCC(C)c1nnc(NC(=O)CCS(=O)(=O)c2ccccc2)s1 (stereo unspecified)	-16	-4	75*	27
CC1OC(CC(=O)O)CC2=C1C(=O)c1c(O)cccc1C2=O (stereo unspecified)	31	-12	131*	x
O=C(CSc1nnc(-c2ccco2)c(-c2ccco2)n1)Nc1ccccc1	17	-12	49	32*
Cc1cc([N+](=O)[O-])nn1CCCC(=O)N1CCN(c2ccc(F)cc2)CC1	-5	-14	-19	-2
COC(=O)c1ccccc1C(=O)N1CCCC(CCC(=O)NCc2ccc(F)c(F)c2)C1 (stereo unspecified)	-12	8	4	1
COC(=O)c1c(NC(=O)C(C)C)sc(C(=O)N2CCOCC2)c1C	-3	-2	3	31*
SMILES	HKDC1 inhibitor	Neddyl block	PfGluPho inh	M18AAP inhibitor
CCN1CCN(CCCNC(=O)CNC(=O)c2nn(-c3ccc(OC)cc3OC)c(=O)c3ccccc23)CC1	-2	-4	7	1
COc1ccccc1Oc1ccc2c(c1)C(=O)N(c1cccc(O)c1)C2=O	-4	-18	30	31*
COC(=O)c1ccc(CNC(=O)C2CCC(=O)N(CCc3ccccc3)C2)cc1 (stereo unspecified)	-5	2	4	-5
O=C(NCc1ccccc1Cl)c1ccc2nc([C@@H]3O[C@H](CO)[C@@H](O)[C@H]3O)[nH]c2c1	x	-7	x	x
NC(=O)c1ccc(CN2CCc3ccccc3C2)cc1	2	-3	4	4
O=C(NCCN1CCCCC1)c1ccc(F)cc1Cl	-3	8	12	-3
O=[N+]([O-])c1ccc(N2CCN(c3ccccc3Cl)CC2)cn1	3	-31	-11	32*
CCOC(=O)C1=C(O)c2ccccc2C(=O)/C1=C\c1ccc(CC)cc1	59*	1	94*	-15
Nc1nonc1NN=C1CCCCC1	-2	-6	1	31*
